# Assay results as given in PubChem BioAssay AID871 (The Scripps Research Institute Molecular Screening Center, 2007).
# The campaign covered roughly 190,000 compounds. About 1,800 (0.95%) were called active.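 The calls were made as follows: active = activation above the screen-wide mean of compound activation plus 3 SD (cut at about 130% in these data); inactive = the rest.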 The list comes from a sample in which actives are over-represented; it also holds similar structures and randomly drawn compounds.
# Assay: enhancers of STAT3 transcriptional signaling – U3A cells, luciferase, luminescence, MLSCN library, primary screen (AID 871);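 also: 0% = background luminescence of wells with medium and substrate only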
# Conditions: IL-6 STAT3-luciferase reporter, at 5.6 µM, stronger effect = higher value
# How it was run: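 Assay system – human STAT1-deficient U3A cells with stable STAT3-luciferase reporter · Also added – IL-6 (33 ng/mL) · Schedule – compound 1 h, then IL-6 6 h at 37 °C · Technique – reporter luminescence signal · Evaluation – % activation versus median of IL-6-stimulated wells · Benchmarks – IL-6-only wells as 100% reference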
row,Compound,activation (% of control)
1,CCOP(=S)(OCC)SCOC(=O)NCC(=O)OC,106% (inactive)
2,N#CC1=C(N)Oc2c(c(=O)oc3ccccc23)C1c1ccccc1OC(=O)c1cccs1 (stereo not given),106% (inactive)
3,C/C(CCc1c[nH]c2ccccc12)=N\O,98% (inactive)
4,O=C(Nc1cccc2ccccc12)N1CCC2(CC1)OCCO2,105% (inactive)
5,CC(=O)c1c(C)n(C(C)C)c2ccc(O)cc12,102% (inactive)
6,COc1cc(-n2c(=S)[nH]c3ccc(C)cc3c2=O)c(Cl)cc1Cl,156% (active)
7,CCOCCc1c(O)[nH]c(=S)[nH]c1=O,99.3% (inactive)
8,CCOc1ccc(CN(CCCl)CCCl)cc1C(=O)OC,96.4% (inactive)
9,CCC/C(=N\O)c1c[nH]c2ccccc12,153% (active)
10,CC1=CC(=Cc2sc3ccccc3[n+]2C)C=C(C)O1,30.2% (inactive)
